The record followed here is ChEMBL document CHEMBL1147666, “Fluorinated amphiphilic amino acid derivatives as antioxidant carriers: a new class of protective agents” (J Med Chem, 2006).

In test [1] the test system is Radical scavenging activity. In words: Hydroxyl radical scavenging activity by ABTS competition assay per 30 mins at 1 umol/mL. It counts as functional. The procedure, abridged: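 Fenton-initiated ABTS cation radical formation in distilled water adjusted to pH 5.0. Mix: ABTS 1 mM and FeSO4 0.5 mM (stock), test compound 1 mM in DMSO, 10% final DMSO in vehicle controls. Started by adding H2O2 10 mM (stock). Read at 420 nm every minute for 30 min. Output is quenched ABTS•+ in nmol/30 min, mean ± SEM, N = 10.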

Test [2] deals with Mixed cortical cells. In words: Inhibition of peroxynitrite-induced death of mixed cortical cells of E15 Sprague-Dawley rat embryo at 10 uM. Type of test: functional. The note with it: Mixed cortical cell. An outline of the steps: (§1)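 Primary mixed cortical cultures from E15 Sprague-Dawley rat embryos, exposed 24 h to oxidotoxin (hydrogen peroxide, peroxynitrite or doxorubicin, 200 µM) plus antioxidant at 10 µM. Cell death measured by trypan blue absorbance at 590 nm. Reported as % inhibition of trypan blue absorbance versus vehicle, mean ± SEM, N = 10.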

For test [3], the system named is Mixed cortical cells. As to the kind of experiment: Inhibition of hydrogen peroxide-induced death of mixed cortical cells of E15 Sprague-Dawley rat embryo at 10 uM. The note with it: Mixed cortical cell. It counts as functional. The procedure, abridged: as §1
For test [4], the system named is Rotifers. In words: Viability of rotifers against doxorubicin toxicity at 10 uM. It counts as organism-based. The note with it: Rotifera; read-out: Activity. The procedure, abridged:
(§2)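 Whole rotifers of defined, uniform age from one stock culture; standardized viability assay. Animals exposed 24 h to oxidotoxin (hydrogen peroxide or doxorubicin) at 200 µM together with antioxidant at 10 µM. Vehicle-only controls run in parallel. Read-out is % viable organisms, mean ± SEM, N = 10; ANOVA with Bonferroni t-test vs vehicle.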

Test [5] concerns Rotifers. As to the kind of experiment: Viability of rotifers against hydrogen peroxide toxicity at 10 uM. It counts as organism-based. The note with it: Rotifera; read-out: Activity. The procedure, abridged: as §2
The test system of test [6] is Mixed cortical cells. As to the kind of experiment: Inhibition of doxorubicin-induced death of mixed cortical cells of E15 Sprague-Dawley rat embryo at 10 uM. Type of test: functional. The note with it: Mixed cortical cell. The procedure, abridged:
as §1

In test [7] the test system is Radical scavenging activity. As to the kind of experiment: Radical reducing potency by ABTS cation radical reduction assay per 30 mins at […]. Type of test: functional. An outline of the steps: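 ABTS cation radical reduction assay (modified Re et al.). Assay ABTS•+ 105 µM, test compound 0.5 mM final. Started by adding the test agent. Read every minute at 420 nm for 30 min. DMSO vehicle controls at 2.5% final. Output is reduced ABTS•+ in nmol/30 min, mean ± SEM, N = 10.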

Consider `CC(C)(C)/[N+]([O-])=C/c1ccccc1`, for which the results for the Activity in test [1] and in test [7] were 18.2 nM and 7.8 nM, respectively. Moreover, the inhibition at 10 µM with Mixed cortical cells [2] stood at 20.6%; in the test with Mixed cortical cells [3], 25%; in the test on Mixed cortical cells [6], 24.2%. Besides, the results for the survival at 10 µM in the test on Rotifers [4] and with Rotifers [5] were 18.7% and 25.6%, respectively.
`O=C(O)CCc1c[nH]c2ccccc12`: the values for the Activity in test [1] and in test [7] were 95.7 nM and 96.5 nM, respectively. Moreover, the inhibition at 10 µM is 83.8% in the test with Mixed cortical cells [2], 87.7% in the test with Mixed cortical cells [3] and 76.1% in the test on Mixed cortical cells [6]. Moreover, the survival at 10 µM turned out to be 53.8% with Rotifers [4] and 67.9% in the test on Rotifers [5].
With `O=C(O)CCCCC1CCSS1` (stereo not drawn) [LIPOIC ACID, ALPHA], the inhibition at 10 µM in the test on Mixed cortical cells [2] turned out to be 13.1%; in the test with Mixed cortical cells [3], 15.1%; in the test with Mixed cortical cells [6], 14.8%. The survival at 10 µM with Rotifers [4] is 13.3%; in the test with Rotifers [5], 14.1%. The Activity in test [7] amounted to 44.1 nM.
Take `Cc1c(C)c2c(c(C)c1O)CCC(C)(C(=O)O)O2` (configuration not stated) [TROLOX]: the Activity turned out to be 87.3 nM in test [1] and 93.4 nM in test [7]. The results for the inhibition at 10 µM in the test with Mixed cortical cells [2], with Mixed cortical cells [3] and with Mixed cortical cells [6] were 16.8%, 22.2% and 15.5%, respectively. In addition, the survival at 10 µM in the test with Rotifers [4] is 13.1%; with Rotifers [5], 13%.
